*1 amine or outer side, *2 acyl side, *3 side chain or, on linkers, in order; H or OH if unused. Where a SMILES comes first, the peptide text is derived from it. [ ]: non-standard residue; d: D form. The star is where a group is joined. ξ: configuration not given here. LeuΨ(ξCHOHCH2)Val = CC(C)C[C@H](N[*:1])C(O)C[C@H](C(=O)[*:2])C(C)C; Boc = CC(C)(C)OC(=O)*; Piv = CC(C)(C)C(=O)*
Legend:
[1] = target: T1, Renin (Homo sapiens, UniProt P00797); assay: In vitro inhibition of purified Human kidney renin (250 pg/mL) incubated with angiotensinogen at pH 7.2
T1 sequence (P00797 whole entry): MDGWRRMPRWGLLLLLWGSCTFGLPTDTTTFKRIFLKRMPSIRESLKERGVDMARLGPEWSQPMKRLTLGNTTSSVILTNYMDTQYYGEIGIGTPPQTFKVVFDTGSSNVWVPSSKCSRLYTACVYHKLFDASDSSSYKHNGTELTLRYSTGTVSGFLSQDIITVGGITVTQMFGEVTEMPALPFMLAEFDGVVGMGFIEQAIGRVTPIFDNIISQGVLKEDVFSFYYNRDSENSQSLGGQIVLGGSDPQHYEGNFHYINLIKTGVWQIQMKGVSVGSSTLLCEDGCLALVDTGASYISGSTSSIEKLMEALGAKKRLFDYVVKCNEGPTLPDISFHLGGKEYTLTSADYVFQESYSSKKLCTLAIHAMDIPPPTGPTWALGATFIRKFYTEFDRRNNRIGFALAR
Procedure, shortened: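 Purified human kidney renin at 250 pg/mL, incubated at 37 °C with human angiotensinogen at pH 7.2.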

[2] = target: T2, Cathepsin D (Bos taurus, UniProt P80209); assay: In vitro inhibition of bovine cathepsin D
T2 sequence (P80209 whole entry): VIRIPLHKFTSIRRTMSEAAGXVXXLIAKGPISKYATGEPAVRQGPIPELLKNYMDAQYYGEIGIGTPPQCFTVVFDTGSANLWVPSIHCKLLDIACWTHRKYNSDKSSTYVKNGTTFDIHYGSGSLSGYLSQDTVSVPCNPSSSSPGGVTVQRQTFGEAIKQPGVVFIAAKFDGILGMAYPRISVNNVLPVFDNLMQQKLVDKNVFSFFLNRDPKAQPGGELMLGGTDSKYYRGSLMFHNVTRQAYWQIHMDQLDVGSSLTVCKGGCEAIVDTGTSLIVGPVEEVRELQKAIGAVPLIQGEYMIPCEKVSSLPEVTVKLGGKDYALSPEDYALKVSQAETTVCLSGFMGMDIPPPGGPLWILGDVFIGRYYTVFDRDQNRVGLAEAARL

[3] = test system: Monkey; assay: Reduction of blood pressure measured 60 min after administration of compound(dose 10mg/kg, po); type: functional
Procedure, shortened: (§1)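 Salt-depleted marmosets given a single intravenous or oral dose. Blood pressure change recorded in mmHg at 30, 60 and 120 min after dosing.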

[4] = test system: Monkey; assay: Reduction of blood pressure measured 60 min after administration of compound(dose 1 mg/kg, iv); type: functional; procedure, shortened: as §1
[5] = test system: Monkey; assay: Reduction of blood pressure measured 60 min after administration of compound(dose 1 mg/kg, p.o.); type: functional; conditions: route oral; procedure, shortened: as §1
[6] = test system: Monkey; assay: Reduction of blood pressure measured 60 min after administration of compound(dose 3 mg/kg, po); type: functional; procedure, shortened: as §1
[7] = test system: Monkey; assay: Reduction of blood pressure measured 120 min after administration of compound(dose 0.1 mg/kg, iv); type: functional; procedure, shortened: as §1
[8] = test system: Monkey; assay: Reduction of blood pressure measured 120 min after administration of compound(dose 10 mg/kg, po); type: functional; procedure, shortened: as §1
[9] = test system: Monkey; assay: Reduction of blood pressure measured 120 min after administration of compound(dose 1 mg/kg, iv); type: functional; procedure, shortened: as §1
[10] = test system: Monkey; assay: Reduction of blood pressure measured 120 min after administration of compound(dose 1 mg/kg, p.o.); type: functional; conditions: route oral; procedure, shortened: as §1
[11] = test system: Monkey; assay: Reduction of blood pressure measured 120 min after administration of compound(dose 3 mg/kg, po); type: functional; procedure, shortened: as §1
[12] = test system: Monkey; assay: Reduction of blood pressure measured 30 min after administration of compound(dose 0.1 mg/kg, iv); type: functional; procedure, shortened: as §1
[13] = test system: Monkey; assay: Reduction of blood pressure measured 30 min after administration of compound(dose 10mg/kg, po); type: functional; procedure, shortened: as §1
[14] = test system: Monkey; assay: Reduction of blood pressure measured 30 min after administration of compound(dose 1 mg/kg, iv); type: functional; procedure, shortened: as §1
[15] = test system: Monkey; assay: Reduction of blood pressure measured 30 min after administration of compound(dose 1 mg/kg, p.o.); type: functional; conditions: route oral; procedure, shortened: as §1
[16] = test system: Monkey; assay: Reduction of blood pressure measured 30 min after administration of compound(dose 3mg/kg, po); type: functional; procedure, shortened: as §1
[17] = test system: Monkey; assay: Reduction of blood pressure measured 60 min after administration of compound(dose 0.1 mg/kg, iv); type: functional; procedure, shortened: as §1

CCCCNC(=O)[C@@H](CC(O)[C@H](CC1CCCCC1)NC(=O)[C@H](Cc1c[nH]cn1)NC(=O)C(C)(OC(=O)C(C)(C)C)c1ccccc1)C(C)C (stereo not given in full)
IC50 [1]: 7 nM

CC[C@H](C)[C@H](NC(=O)[C@@H](CC(O)[C@H](CC(C)C)NC(=O)[C@H](Cc1cnc[nH]1)NC(=O)C(C)(OC(=O)C(C)(C)C)c1ccccc1)C(C)C)C(=O)N[C@@H](Cc1cnc[nH]1)C(N)=O (stereo not given in full)
IC50 [1]: 20 nM

CCCCNC(=O)[C@@H](CC(O)[C@H](CC1CCCCC1)NC(=O)[C@H](Cc1c[nH]cn1)NC(=O)[C@H](Cc1ccccc1)C[S+]([O-])C(C)(C)C)C(C)C (stereo not given in full)
IC50 [1]: 2 nM

CCCCNC(=O)[C@@H](CC(O)[C@H](CC1CCCCC1)NC(=O)[C@H](Cc1c[nH]cn1)NC(=O)C(CC(=O)C(C)(C)C)Cc1ccccc1)C(C)C (stereo not given in full)
IC50 [1]: 6 nM

CC[C@H](C)[C@H](NC(=O)[C@@H](CC(O)[C@H](CC(C)C)NC(=O)[C@H](Cc1cnc[nH]1)NC(=O)[C@H](Cc1ccccc1)NC(=O)OC(C)(C)C)C(C)C)C(=O)N[C@@H](Cc1cnc[nH]1)C(N)=O (stereo not given in full) (Boc-FH[LeuΨ(ξCHOHCH2)Val]IH-NH2)
IC50 [1]: 15 nM

CCCCNC(=O)[C@@H](CC(O)[C@H](CC1CCCCC1)NC(=O)[C@H](Cc1cnc[nH]1)NC(=O)[C@@H](CSC(C)(C)C)Cc1ccccc1)C(C)C (stereo not given in full)
IC50 [1]: 4 nM

CC[C@H](C)[C@H](NC(=O)[C@@H](CC(O)[C@H](CC(C)C)NC(=O)[C@H](Cc1c[nH]cn1)NC(=O)[C@H](Cc1ccccc1)NC(=O)C(C)(C)C)C(C)C)C(=O)N[C@@H](Cc1c[nH]cn1)C(N)=O (stereo not given in full) (Piv-FH[LeuΨ(ξCHOHCH2)Val]IH-NH2)
IC50 [1]: 20 nM

CCCCNC(=O)[C@@H](CC(O)[C@H](CC1CCCCC1)NC(=O)[C@H](Cc1cnc[nH]1)NC(=O)C(Cc1ccccc1)CP(=O)(OCC)OCC)C(C)C (stereo not given in full)
IC50 [1]: 4 nM

CCCCNC(=O)[C@@H](CC(O)[C@H](CC(C)C)NC(=O)[C@H](Cc1cnc[nH]1)NC(=O)C(C)(OC(=O)C(C)(C)C)c1ccccc1)C(C)C (stereo not given in full)
IC50 [1]: 20 nM

CCCCNC(=O)[C@@H](CC(O)[C@H](CC1CCCCC1)NC(=O)[C@H](Cc1c[nH]cn1)NC(=O)C(Cc1ccccc1)CS(=O)(=O)C(C)(C)C)C(C)C (stereo in doubt; 8i)
IC50 [2]: 3200 nM | Delta blood pressure [3]: -23 mmHg | Delta blood pressure [4]: -13 mmHg | Delta blood pressure [5]: -5 mmHg | Delta blood pressure [6]: -10 mmHg | Delta blood pressure [7]: -1 mmHg | Delta blood pressure [8]: -23 mmHg | Delta blood pressure [9]: -12 mmHg | Delta blood pressure [10]: -6 mmHg | Delta blood pressure [11]: -8 mmHg | Delta blood pressure [12]: -13 mmHg | Delta blood pressure [13]: -18 mmHg | Delta blood pressure [14]: -17 mmHg | Delta blood pressure [15]: 0 mmHg | Delta blood pressure [16]: -6 mmHg | Delta blood pressure [17]: -5 mmHg

Reference: ChEMBL document CHEMBL1124210, “Synthesis and biological activity of some transition-state inhibitors of human renin” (J Med Chem, 1988)
